Data published in ChEMBL document CHEMBL4020727, “Synthesis and biological evaluation of largazole zinc-binding group analogs” (Bioorg Med Chem, 2017).

How the values were obtained:
Homo sapiens = species on record: Homo sapiens; experiment: Inhibition of class 1 HDAC in human HCT116 cells assessed as hyperacetylation of histone H3 (Lys9/14) measured at 8 hrs post treatment by immunoblot analysis; assay type: cell-based
Method in brief: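 Cells in DMEM/10% FBS; 4 × 10^5 cells seeded in 60-mm dishes overnight, then treated for 8 h with 0–10 μM (final) compound or vehicle (1% EtOH). Whole-cell lysates loaded at equal protein (BCA), run on SDS-PAGE, blotted to PVDF and probed with anti-acetyl histone H3 (Lys9/14); β-actin also probed. Chemiluminescent detection.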

Histone deacetylase 1 = Histone deacetylase 1 (Homo sapiens, UniProt Q13547); experiment: Inhibition of recombinant full length C-terminal His/FLAG-tagged human HDAC1 expressed in baculovirus infected Sf9 insect cells using BPS HDAC substrate 3 after 30 mins by fluorescence assay
Method in brief: (§1)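 Run by a contract lab. Compound incubated with HDAC enzyme, HDAC substrate, BSA and HDAC buffer, in duplicate, at 37 °C for 30 min. Quenched with HDAC developer, then 15 min at room temperature. Percent activity = (F−Fb)/(Ft−Fb), using blank and solvent-control wells. IC50 from curve fitting.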

Histone deacetylase 8 = target: T1, Histone deacetylase 8 (Homo sapiens, UniProt Q9BY41); experiment: Inhibition of full length C-terminal His-tagged human HDAC8 expressed in baculovirus infected Sf9 insect cells using BPS HDAC class 2a substrate after 30 mins by fluorescence assay; method in brief: as §1
T1 sequence (Q9BY41 whole entry): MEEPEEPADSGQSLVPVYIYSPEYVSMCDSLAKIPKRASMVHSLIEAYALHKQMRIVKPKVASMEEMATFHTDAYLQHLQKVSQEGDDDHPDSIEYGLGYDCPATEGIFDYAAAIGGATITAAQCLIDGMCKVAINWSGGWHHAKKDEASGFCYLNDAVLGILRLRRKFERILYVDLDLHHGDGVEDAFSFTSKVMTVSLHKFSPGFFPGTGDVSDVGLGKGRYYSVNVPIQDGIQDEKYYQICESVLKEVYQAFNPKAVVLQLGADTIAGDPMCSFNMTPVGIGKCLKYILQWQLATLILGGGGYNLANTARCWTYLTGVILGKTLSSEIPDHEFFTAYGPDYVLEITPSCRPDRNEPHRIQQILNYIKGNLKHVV

[1] = target: T2, Polyamine deacetylase HDAC10 (Homo sapiens, UniProt Q969S8); experiment: Inhibition of N-terminal GST-tagged/C-terminal His-tagged human HDAC10 (1 to 481 residues) expressed in baculovirus infected Sf9 insect cells using BPS HDAC substrate 3 after 30 mins by fluorescence assay
T2 sequence (Q969S8 whole entry): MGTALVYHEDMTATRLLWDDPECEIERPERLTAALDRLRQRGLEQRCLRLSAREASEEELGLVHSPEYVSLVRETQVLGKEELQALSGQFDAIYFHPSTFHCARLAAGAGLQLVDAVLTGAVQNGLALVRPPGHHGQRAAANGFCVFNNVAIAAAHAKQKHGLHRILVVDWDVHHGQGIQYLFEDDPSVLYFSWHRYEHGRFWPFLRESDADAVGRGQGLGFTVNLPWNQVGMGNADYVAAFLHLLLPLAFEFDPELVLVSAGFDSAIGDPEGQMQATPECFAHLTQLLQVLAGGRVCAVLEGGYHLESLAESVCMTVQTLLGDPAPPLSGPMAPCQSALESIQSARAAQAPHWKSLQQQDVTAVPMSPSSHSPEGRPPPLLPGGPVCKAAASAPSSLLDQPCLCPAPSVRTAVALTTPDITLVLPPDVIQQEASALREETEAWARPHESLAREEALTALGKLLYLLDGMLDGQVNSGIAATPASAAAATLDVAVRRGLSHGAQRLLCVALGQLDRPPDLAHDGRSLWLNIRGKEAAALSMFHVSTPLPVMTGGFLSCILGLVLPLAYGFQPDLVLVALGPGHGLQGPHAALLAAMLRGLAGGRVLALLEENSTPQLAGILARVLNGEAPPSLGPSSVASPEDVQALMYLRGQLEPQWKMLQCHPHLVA
Method in brief: as §1, with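 “temperature. Fluorescence read at ex 360/em 460 nm.” for “temperature.”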

[2] = target: Histone deacetylase 5 (Homo sapiens) (UniProt Q9UQL6); experiment: Inhibition of full length N-terminal GST-tagged human HDAC5 expressed in baculovirus infected Sf9 insect cells using BPS HDAC class 2a substrate at 10 uM after 30 mins by fluorescence assay relative to control
Method in brief: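 Run by a contract lab. Compound incubated with HDAC enzyme, substrate, bovine serum albumin and HDAC buffer in duplicate for 30 min at 37 °C. Quenched with HDAC developer, 15 min at room temperature, fluorescence read at ex 360/em 460 nm. Activity taken as (F−Fb)/(Ft−Fb) against blank and solvent control wells; IC50 from curve fitting.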

[3] = target: Histone deacetylase 3/Nuclear receptor corepressor 2 (HDAC3/NCoR2) (Homo sapiens, UniProt O15379); experiment: Inhibition of full length human C-terminal His-tagged HDAC3/N-terminal GST-tagged NCOR2 (395 to 489 residues) expressed in baculovirus infected Sf9 insect cells using BPS HDAC substrate 3 after 30 mins by fluorescence assay
Method in brief: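 Run by a contract lab. Compound incubated with HDAC enzyme, substrate, bovine serum albumin and HDAC buffer in duplicate for 30 min at 37 °C. Activity taken as (F−Fb)/(Ft−Fb) against blank and solvent control wells; IC50 from curve fitting.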

MDA-MB-231 = experiment: Cytotoxicity against human MDA-MB-231 cells assessed as reduction in cell viability after 48 hrs by MTT assay; assay type: functional, cell-based; settings: MDA-MB-231, 48 h
Method in brief: (§2)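 Cells grown in DMEM with 10% FBS, 37 °C, 5% CO2; 1 × 10^4 cells per well plated and left 24 h, then exposed to a range of compound concentrations or vehicle (1% EtOH) for 48 h. Viability read by MTT.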

HCT-116 = experiment: Cytotoxicity against human HCT116 cells assessed as reduction in cell viability after 48 hrs by MTT assay; assay type: functional, cell-based; settings: HCT-116, 48 h; method in brief: as §2
Histone deacetylase 2 = Histone deacetylase 2 (Homo sapiens, UniProt Q92769); experiment: Inhibition of full length C-terminal FLAG-tagged human HDAC2 expressed in baculovirus infected Sf9 insect cells using BPS HDAC substrate 3 after 30 mins by fluorescence assay; method in brief: as §1
Chain of Histone deacetylase 2 (Q92769 whole entry): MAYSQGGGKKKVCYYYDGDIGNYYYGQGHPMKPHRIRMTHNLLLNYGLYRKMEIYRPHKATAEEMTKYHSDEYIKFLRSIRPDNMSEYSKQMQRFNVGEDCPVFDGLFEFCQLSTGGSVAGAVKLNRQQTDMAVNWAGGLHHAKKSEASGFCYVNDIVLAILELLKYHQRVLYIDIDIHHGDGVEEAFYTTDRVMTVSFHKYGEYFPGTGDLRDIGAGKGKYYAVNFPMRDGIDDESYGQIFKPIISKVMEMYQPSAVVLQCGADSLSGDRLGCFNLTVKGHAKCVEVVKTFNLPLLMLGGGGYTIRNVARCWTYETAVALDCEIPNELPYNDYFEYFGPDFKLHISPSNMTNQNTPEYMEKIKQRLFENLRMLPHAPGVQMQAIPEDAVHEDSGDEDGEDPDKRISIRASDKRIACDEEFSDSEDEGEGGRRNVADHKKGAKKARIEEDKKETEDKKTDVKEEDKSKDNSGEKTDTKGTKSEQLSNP

Chain of Histone deacetylase 5 (Homo sapiens) (Q9UQL6 whole entry): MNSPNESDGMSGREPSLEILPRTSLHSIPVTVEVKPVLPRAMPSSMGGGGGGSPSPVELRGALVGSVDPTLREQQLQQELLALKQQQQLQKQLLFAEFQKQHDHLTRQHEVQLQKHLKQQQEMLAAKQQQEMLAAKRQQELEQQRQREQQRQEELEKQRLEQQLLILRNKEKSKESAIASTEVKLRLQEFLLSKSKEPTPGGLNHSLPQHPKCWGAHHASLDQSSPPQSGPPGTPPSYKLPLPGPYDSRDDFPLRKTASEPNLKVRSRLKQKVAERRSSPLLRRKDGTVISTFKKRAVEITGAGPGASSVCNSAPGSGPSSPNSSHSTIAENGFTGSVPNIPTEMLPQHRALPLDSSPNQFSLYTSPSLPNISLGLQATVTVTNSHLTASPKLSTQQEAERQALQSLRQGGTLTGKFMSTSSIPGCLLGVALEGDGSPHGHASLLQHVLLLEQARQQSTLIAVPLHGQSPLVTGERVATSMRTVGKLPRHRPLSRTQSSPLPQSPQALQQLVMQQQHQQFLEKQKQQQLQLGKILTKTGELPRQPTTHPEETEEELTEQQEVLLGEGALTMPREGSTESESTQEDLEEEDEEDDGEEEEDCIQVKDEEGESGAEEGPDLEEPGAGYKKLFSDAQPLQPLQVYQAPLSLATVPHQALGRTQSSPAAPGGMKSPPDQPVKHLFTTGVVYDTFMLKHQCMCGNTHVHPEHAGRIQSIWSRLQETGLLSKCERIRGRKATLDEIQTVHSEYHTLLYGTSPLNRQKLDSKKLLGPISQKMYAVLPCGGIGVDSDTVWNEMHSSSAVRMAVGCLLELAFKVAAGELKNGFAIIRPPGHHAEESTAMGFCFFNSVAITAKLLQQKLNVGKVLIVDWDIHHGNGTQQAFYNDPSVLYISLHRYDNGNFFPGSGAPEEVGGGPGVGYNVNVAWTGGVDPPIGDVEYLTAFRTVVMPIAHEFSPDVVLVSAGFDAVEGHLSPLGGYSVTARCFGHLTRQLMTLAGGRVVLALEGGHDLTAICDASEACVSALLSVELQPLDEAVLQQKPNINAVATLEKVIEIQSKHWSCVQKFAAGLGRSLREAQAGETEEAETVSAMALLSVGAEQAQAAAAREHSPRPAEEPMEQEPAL
Chain of Histone deacetylase 1 (Q13547 whole entry): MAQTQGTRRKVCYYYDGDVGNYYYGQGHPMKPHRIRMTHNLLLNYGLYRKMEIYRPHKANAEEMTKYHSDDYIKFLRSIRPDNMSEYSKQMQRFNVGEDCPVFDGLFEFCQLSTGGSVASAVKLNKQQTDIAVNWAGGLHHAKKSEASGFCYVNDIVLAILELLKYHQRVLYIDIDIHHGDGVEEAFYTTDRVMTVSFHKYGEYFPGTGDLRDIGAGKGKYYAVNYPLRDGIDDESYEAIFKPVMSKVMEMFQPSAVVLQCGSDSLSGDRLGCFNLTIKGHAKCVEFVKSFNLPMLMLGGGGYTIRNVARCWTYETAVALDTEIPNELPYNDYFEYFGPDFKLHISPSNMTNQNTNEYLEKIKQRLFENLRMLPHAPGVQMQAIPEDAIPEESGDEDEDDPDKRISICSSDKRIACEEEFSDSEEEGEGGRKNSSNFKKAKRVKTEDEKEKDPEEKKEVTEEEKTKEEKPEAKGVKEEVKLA
Chain of Histone deacetylase 3/Nuclear receptor corepressor 2 (HDAC3/NCoR2) (O15379 whole entry, the tested form may be a part): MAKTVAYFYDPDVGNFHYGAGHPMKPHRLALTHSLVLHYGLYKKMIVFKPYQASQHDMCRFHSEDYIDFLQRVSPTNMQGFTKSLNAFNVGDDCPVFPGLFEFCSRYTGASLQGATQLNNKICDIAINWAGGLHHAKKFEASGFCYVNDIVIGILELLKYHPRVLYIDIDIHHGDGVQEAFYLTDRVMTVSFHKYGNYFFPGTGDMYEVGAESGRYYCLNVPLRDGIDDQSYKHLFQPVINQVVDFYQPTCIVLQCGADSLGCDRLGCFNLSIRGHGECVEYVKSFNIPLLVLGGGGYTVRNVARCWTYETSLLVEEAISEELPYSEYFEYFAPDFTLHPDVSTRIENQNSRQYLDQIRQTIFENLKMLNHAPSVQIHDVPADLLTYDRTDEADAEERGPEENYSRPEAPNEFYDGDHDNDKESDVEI
Chain of Histone deacetylase 3/Nuclear receptor corepressor 2 (HDAC3/NCoR2) (Q9Y618 whole entry, further chain, the tested form may be a part): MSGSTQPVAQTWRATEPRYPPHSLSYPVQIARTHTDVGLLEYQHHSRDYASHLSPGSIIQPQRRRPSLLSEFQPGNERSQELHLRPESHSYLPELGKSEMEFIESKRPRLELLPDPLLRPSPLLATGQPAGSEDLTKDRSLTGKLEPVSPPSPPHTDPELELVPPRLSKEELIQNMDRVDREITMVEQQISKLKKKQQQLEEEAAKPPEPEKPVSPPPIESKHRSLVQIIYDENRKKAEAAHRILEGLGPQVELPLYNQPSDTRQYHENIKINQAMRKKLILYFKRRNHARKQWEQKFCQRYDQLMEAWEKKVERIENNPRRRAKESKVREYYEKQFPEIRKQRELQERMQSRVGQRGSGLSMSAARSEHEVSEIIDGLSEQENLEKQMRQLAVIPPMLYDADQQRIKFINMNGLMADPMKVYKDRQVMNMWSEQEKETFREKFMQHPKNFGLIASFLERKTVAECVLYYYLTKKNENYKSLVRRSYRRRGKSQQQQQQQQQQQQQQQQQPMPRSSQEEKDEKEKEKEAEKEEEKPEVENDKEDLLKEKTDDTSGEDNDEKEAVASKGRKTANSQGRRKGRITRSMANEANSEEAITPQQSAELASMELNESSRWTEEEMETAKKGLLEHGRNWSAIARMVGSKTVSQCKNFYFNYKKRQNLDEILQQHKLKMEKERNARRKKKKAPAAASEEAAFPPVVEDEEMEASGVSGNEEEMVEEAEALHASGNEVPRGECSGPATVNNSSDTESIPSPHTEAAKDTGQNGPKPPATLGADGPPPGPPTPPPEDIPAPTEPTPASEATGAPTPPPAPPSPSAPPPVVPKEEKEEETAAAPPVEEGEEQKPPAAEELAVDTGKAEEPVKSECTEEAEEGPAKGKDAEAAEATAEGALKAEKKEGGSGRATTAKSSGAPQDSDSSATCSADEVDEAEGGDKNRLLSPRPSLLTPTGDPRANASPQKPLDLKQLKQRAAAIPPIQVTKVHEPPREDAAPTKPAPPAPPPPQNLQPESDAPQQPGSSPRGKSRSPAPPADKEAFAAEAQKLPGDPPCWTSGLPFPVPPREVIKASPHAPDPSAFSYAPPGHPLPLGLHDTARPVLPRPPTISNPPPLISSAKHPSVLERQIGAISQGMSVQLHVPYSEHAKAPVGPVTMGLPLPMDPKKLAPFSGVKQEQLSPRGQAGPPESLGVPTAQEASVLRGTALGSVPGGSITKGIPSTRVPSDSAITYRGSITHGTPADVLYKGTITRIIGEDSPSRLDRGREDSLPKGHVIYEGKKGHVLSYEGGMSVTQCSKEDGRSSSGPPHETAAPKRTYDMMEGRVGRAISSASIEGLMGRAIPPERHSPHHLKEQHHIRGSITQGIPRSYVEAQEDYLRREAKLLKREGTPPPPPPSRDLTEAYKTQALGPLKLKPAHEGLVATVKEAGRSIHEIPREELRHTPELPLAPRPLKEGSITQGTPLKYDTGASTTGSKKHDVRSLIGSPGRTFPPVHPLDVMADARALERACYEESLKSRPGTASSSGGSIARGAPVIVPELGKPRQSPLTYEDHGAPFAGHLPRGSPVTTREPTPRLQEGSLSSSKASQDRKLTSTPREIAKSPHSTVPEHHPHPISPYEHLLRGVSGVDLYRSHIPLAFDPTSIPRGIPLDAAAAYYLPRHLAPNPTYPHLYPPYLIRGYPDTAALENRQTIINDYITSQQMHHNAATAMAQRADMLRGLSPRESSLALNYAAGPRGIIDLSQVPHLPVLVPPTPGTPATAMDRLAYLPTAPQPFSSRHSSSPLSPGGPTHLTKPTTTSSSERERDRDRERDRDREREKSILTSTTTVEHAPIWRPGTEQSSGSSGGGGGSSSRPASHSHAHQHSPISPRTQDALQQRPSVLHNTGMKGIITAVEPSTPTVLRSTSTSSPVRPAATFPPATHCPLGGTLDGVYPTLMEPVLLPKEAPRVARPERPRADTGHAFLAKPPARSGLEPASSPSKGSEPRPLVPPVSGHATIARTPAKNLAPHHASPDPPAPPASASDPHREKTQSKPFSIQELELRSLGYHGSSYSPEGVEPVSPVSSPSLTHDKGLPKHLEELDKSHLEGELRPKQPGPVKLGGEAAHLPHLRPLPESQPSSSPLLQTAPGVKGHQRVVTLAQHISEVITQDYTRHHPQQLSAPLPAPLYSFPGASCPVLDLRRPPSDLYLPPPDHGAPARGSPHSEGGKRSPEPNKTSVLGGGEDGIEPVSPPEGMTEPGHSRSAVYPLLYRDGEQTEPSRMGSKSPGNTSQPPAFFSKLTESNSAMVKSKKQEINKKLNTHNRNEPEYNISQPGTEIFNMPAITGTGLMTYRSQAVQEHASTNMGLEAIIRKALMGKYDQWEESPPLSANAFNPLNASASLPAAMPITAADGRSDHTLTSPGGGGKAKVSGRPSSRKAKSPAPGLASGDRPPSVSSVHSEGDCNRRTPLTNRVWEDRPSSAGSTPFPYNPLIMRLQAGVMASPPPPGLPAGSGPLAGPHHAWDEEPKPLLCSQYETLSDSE

SMILES: CC(C)[C@@H]1NC(=O)[C@]2(C)CSC(=N2)c2csc(n2)CNC(=O)C[C@@H](/C=C/CCC(=O)NO)OC1=O
- inhibition (Homo sapiens): Dose-dependent effect
- IC50 (Histone deacetylase 1): 26 nM
- IC50 (Histone deacetylase 8): 3.5 µM
- IC50 [1]: 21 nM
- inhibition [2]: 21%
- IC50 [3]: 29 nM
- IC50 (MDA-MB-231): 497 nM
- IC50 (HCT-116): 3300 nM
- IC50 (Histone deacetylase 2): 69 nM

SMILES: CC(C)[C@@H]1NC(=O)[C@]2(C)CSC(=N2)c2csc(n2)CNC(=O)C[C@@H](/C=C/CCSCCS)OC1=O
- inhibition (Homo sapiens): Dose-dependent effect
- IC50 (Histone deacetylase 1): 40 nM
- IC50 (Histone deacetylase 8): 9.6 µM
- IC50 [1]: 3.6 nM
- inhibition [2]: 22%
- IC50 [3]: 43 nM
- IC50 (MDA-MB-231): 480 nM
- IC50 (HCT-116): 1500 nM
- IC50 (Histone deacetylase 2): 90 nM
